Source: PubChem (several laboratories)
PRMT1 inh – inhibitors of human PRMT1; Q99873; recombinant PRMT1, activity-based probe fluorescence polarization; inhibition, % at 2.79 µM; 370,000 compounds, 1.3% hits;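 active = inhibition above about 21% made by adding two undisclosed values, limit read from the data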
HTRA1 inhibitor – blocks human HTRA1 serine peptidase | Q92743 | recombinant HTRA1, FP-rhodamine activity-based probe, fluorescence polarization | inhibition, % at 5.96 µM | 340,000 compounds, 0.5% hits | AID 504803; in the data active = inhibition above about 36%;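 also: 0% = enzyme with DMSO and 100% = wells lacking enzyme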
TCR-CD3 inh – human TCR-CD3 binding inhibition | inhibition, % at 9.4 µM | 360,000 compounds, 0.37% hits | TAMRA-labeled TCR probe fluorescence, biochemical; in the data active = inhibition above about 19%;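 also: recombinant mutant TCR 2C K166C tagged with TAMRA read by polarization; 0% = receptor in buffer alone and 100% = receptor with positive control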
SIAE inh – human SIAE inhibition, primary screen. AID 1053197. inhibition, % at 9.66 µM. 370,000 compounds, 0.69% hits. SIAE FP-Rh probe binding, fluorescence polarization;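 active = inhibition above a cutoff: mean of compounds within the control limits plus 3 SD of those, cut at about 17% in these data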;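 also: 0% = plate median of compound wells and 100% = probe without SIAE protein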
ABHD4 inh – inhibitors of mouse ABHD4. purified mABHD4, FP-Rh probe fluorescence polarization. inhibition, % at 8.92 µM. 370,000 compounds, 0.54% hits. AID 720543;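 active = inhibition exceeding the mean over every tested compound plus 3 SD, cut at about 30% in these data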;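 also: 0% = plate median of compound wells and 100% = S159A mutant with DMSO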
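Test system: mABHD4 protein | Buffer or medium: HEPES pH 7.0 buffer, 150 mM NaCl, 0.01% Pluronic F-127 | Probe or stimulus: FP-Rh fluorescent activity-based probe, added after compound pre-incubation | Timing: Pre-incubation 45 min, probe exposure 60 min, at 25 °C | Technique: Fluorescence polarization, excitation 525 nm, emission 598 nm, BODIPY TMR filters | Repeats: Single well per compound (singlicate)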
ATG4B inh – inhibitors of human ATG4B cysteine protease. Q9Y4P1. ATG4B cleavage of LC3-PLA2, NBD-HPC fluorescence, 1 h. inhibition, % at 8.33 µM. 340,000 compounds, 0.51% hits. AID 504462; in the data active = inhibition above about 40%
Target sequence (Q9Y4P1 whole entry, looked up): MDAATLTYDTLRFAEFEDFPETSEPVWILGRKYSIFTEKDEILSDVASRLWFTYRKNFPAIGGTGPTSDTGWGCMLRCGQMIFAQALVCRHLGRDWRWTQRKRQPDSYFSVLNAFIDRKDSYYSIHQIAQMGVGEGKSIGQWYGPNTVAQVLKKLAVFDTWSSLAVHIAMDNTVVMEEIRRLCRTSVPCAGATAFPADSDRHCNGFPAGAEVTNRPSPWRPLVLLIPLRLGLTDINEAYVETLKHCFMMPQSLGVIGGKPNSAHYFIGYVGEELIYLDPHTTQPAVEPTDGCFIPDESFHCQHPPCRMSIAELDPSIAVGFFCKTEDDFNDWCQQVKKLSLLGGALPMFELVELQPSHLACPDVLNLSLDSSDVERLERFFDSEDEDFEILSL
ATG4B conf – ATG4B (human) inhibition, single-dose confirmed. AID 504757. ATG4B protease fluorescent substrate cleavage assay. shares compounds with ATG4B inh. inhibition, % at 8.33 µM. 320 compounds, 92% hits; in the data active = inhibition above about 39%
PLA2 counter – PLA2 (human) inhibition in ATG4B counter-screen | shares compounds with ATG4B inh | purified PLA2, NBD-C6-HPC fluorescence, 45 min | inhibition, % at 8.33 µM | 1,600 compounds, 66% hits; in the data active = inhibition above about 50%
Target sequence (P04054 whole entry, looked up): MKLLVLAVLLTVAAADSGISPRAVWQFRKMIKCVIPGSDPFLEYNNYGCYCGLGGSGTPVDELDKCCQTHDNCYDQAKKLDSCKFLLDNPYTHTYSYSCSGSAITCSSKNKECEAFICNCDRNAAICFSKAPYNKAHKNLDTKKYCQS
* hit, by the source's call. Only some compounds are listed: those with a hit (about 2.9% of all), similar ones and a draw of the others.

Screening CC1=Nc2ccccc2/C1=C/c1sc(=S)n(-c2cccc(C(=O)O)c2)c1O returned PRMT1 inh -21, HTRA1 inhibitor -28, TCR-CD3 inh -7, SIAE inh -20, ABHD4 inh 5, ATG4B inh 60* and PLA2 counter 85*.
COc1ccc(CCN2C(=S)N(C)C(=O)C2CC(=O)Nc2ccc(F)cc2)cc1 (centres undefined) was read as PRMT1 inh -2, TCR-CD3 inh -2, SIAE inh -2, ABHD4 inh -3, ATG4B inh 43* and PLA2 counter 56*.
For CCCOc1ccc(-c2nc(SCc3ccccc3)[nH]c(=O)c2C#N)cc1OC the results were PRMT1 inh 1, HTRA1 inhibitor -11, TCR-CD3 inh -6, SIAE inh -8, ABHD4 inh -25, ATG4B inh 52* and PLA2 counter 85*.
Screening COc1cc(NC(=O)c2cc(C)on2)c(OC)cc1Cl returned PRMT1 inh 2, SIAE inh -3 and ABHD4 inh 7.
Screening O=C1Nc2ccc(F)cc2C12Nc1ccccc1-c1nnc(SCc3ccccc3Cl)nc1O2 (centres undefined) returned PRMT1 inh 1, HTRA1 inhibitor -5, TCR-CD3 inh -8, SIAE inh 6, ABHD4 inh -3, ATG4B inh 43* and PLA2 counter 77*.
Screening O=C1Nc2cccnc2Sc2ccccc21 returned PRMT1 inh 0, HTRA1 inhibitor 5, TCR-CD3 inh 0, SIAE inh 9, ABHD4 inh 5 and ATG4B inh 5.
CC(=O)N1c2c(cc(Br)cc2S(=O)(=O)N2CCN(c3ccccc3F)CC2)CC1C (centres undefined) was read as PRMT1 inh -3, HTRA1 inhibitor -27, TCR-CD3 inh 4, SIAE inh 10, ABHD4 inh -9, ATG4B inh 55* and PLA2 counter 67*.
Screening O=C(NC(=S)Nc1cc(-c2nc3ccccc3[nH]2)ccc1Cl)c1ccc2c(c1)OCO2 returned PRMT1 inh 2, HTRA1 inhibitor -83, TCR-CD3 inh 1, SIAE inh -63, ABHD4 inh -29, ATG4B inh 52* and PLA2 counter 60*.
`Cc1ccc2cc3cc(C(=O)N4CCCCC4C)oc3nc2c1` (centres undefined) gave PRMT1 inh -1, HTRA1 inhibitor -18, TCR-CD3 inh 10, SIAE inh 3, ABHD4 inh 1 and ATG4B inh -11.
Screening CC1CCc2sc(C(=O)N3CCC(C(N)=O)CC3)cc2C1 (centres undefined) returned PRMT1 inh 4, HTRA1 inhibitor 3, TCR-CD3 inh -3, SIAE inh -2, ABHD4 inh -4, ATG4B inh 43*, ATG4B conf 66* and PLA2 counter 33.
`O=S1(=O)c2ccc(Br)cc2OC[C@@H](Cc2ccccc2)N1Cc1cn(CC2CCCCC2)nn1` gave PRMT1 inh -5, SIAE inh 9 and ABHD4 inh -6.
COc1cc(/C=C2/C(=N)N3C=CSC3=NC2=O)ccc1OCCCOc1c(C)cccc1C was read as PRMT1 inh -3, HTRA1 inhibitor -28, TCR-CD3 inh 11, SIAE inh 7, ABHD4 inh -14, ATG4B inh 49*, ATG4B conf 57* and PLA2 counter 37.
C=CCN1C(=O)[C@H](CC(=O)NCC23CC4CC(CC(C4)C2)C3)[C@@]2(C(=O)OC)CCCCC=C12 was read as PRMT1 inh -3, SIAE inh 9 and ABHD4 inh 5.
Cc1cc(C)cc(-n2c(SCC(=O)NCc3ccc4c(c3)OCO4)nc3ccccc3c2=O)c1 was read as PRMT1 inh 3, HTRA1 inhibitor -8, TCR-CD3 inh 10, SIAE inh -5, ABHD4 inh 1 and ATG4B inh 30.
Cn1cccc1-c1nc2ccccc2n1Cc1ccccc1 was read as PRMT1 inh -3, HTRA1 inhibitor -12, TCR-CD3 inh 3, SIAE inh 2, ABHD4 inh -8, ATG4B inh 43* and PLA2 counter 56*.
Screening COC(=O)[C@]12C[C@H](CC(=O)N3CCOCC3)C(=O)N(Cc3ccco3)C1=C[C@H](C(C)C)O[C@@H]2C1CC1 returned PRMT1 inh -1, SIAE inh 5 and ABHD4 inh 1.
For Cc1ccc(C(=O)CNc2cc(C)ccc2C)cc1 the results were PRMT1 inh 2, HTRA1 inhibitor 1, TCR-CD3 inh 4, SIAE inh 5, ABHD4 inh 2 and ATG4B inh 3.
O=C(CSc1nnc(-c2ccc(Br)o2)n1Cc1ccccc1)c1ccccc1F was read as PRMT1 inh -1, HTRA1 inhibitor -20, TCR-CD3 inh -2, SIAE inh 7, ABHD4 inh -7, ATG4B inh 57* and PLA2 counter 57*.
Screening COC(=O)C(C)N(C(=O)c1ccc(C(=O)c2ccccc2)cc1)c1c(C)cccc1C (centres undefined) returned PRMT1 inh 0, HTRA1 inhibitor -19, TCR-CD3 inh -1, SIAE inh -4, ABHD4 inh -5, ATG4B inh 57*, ATG4B conf 58* and PLA2 counter 47.
For O=C(NCc1cccc(C(F)(F)F)c1)c1cc(Cl)cc(Cl)c1 the results were PRMT1 inh 0, HTRA1 inhibitor -5, TCR-CD3 inh 0, SIAE inh 0, ABHD4 inh -4, ATG4B inh 52*, ATG4B conf 60* and PLA2 counter 42.
Cc1noc(C)c1COc1ccc(C(=O)OCC(=O)NCc2ccccc2Cl)cc1 was read as PRMT1 inh 3, HTRA1 inhibitor -7, TCR-CD3 inh 3, SIAE inh -8, ABHD4 inh -10, ATG4B inh 45*, ATG4B conf 64* and PLA2 counter 46.
Cc1ccc(NC(=O)c2cc(N3C(=O)CCC3=O)ccc2N2CCOCC2)cc1 was read as PRMT1 inh 2, HTRA1 inhibitor -10, TCR-CD3 inh -8, SIAE inh -1, ABHD4 inh 5 and ATG4B inh 18.
COCCCNC(=O)C[C@H]1C[C@@]2(C(=O)OC)C(=C[C@H](C(C)C)O[C@@H]2C2CC2)N(Cc2ccco2)C1=O was read as PRMT1 inh 4, SIAE inh -4 and ABHD4 inh 2.
